Assay results from publication PMC3561458 (Investigational new drugs, 2011).

How the values were obtained:
[1] = tested on: patients; settings: cited from earlier work
[2] = tested on: CDK1; settings: cited from earlier work
[3] = tested on: CDK2; settings: cited from earlier work
[4] = tested on: CDK7; settings: cited from earlier work
[5] = tested on: CDK4; settings: cited from earlier work
[6] = tested on: patients; settings: intravenous; cited from earlier work
[7] = Urinary excretion; type: in vivo, human; settings: patients at the RP2D in S1
How it was run: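 Urine is collected only from S1 patients dosed at the recommended phase II dose, with once-daily oral dosing for 7 days in 2-week cycles. Parent compound and metabolite in urine are measured by validated LC-MS-MS, with calibration ranges of 0.217–109 μM for the parent and 0.210–105 μM for the metabolite.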

[8] = Plasma pharmacokinetics; type: in vivo, human; settings: across doses
How it was run: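 The test compound is given orally once daily for 7 days in 2-week cycles (S1). Plasma is sampled in cycle 1 on days 1, 2, 4, 7, 8 and 9, and in cycle 2 on days 1, 4 and 7. Cycle 1 day 1 is sampled from 30 min to 24 h after dosing and day 7 from 30 min to 96 h. Parent and metabolite are measured by validated LC-MS-MS, with calibration ranges of 0.00109–1.09 and 0.00105–1.05 μM respectively.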

[9] = tested on: patients; settings: cited from earlier work; remark: listed apart in the source

CC[C@H](CO)Nc1nc(NCc2ccccc2)c2ncn(C(C)C)c2n1 [seliciclib]
toxicities [1]: myelotoxicity, GI toxicity, fatigue, skin rash and electrolytes inbalance, with no neurological toxicity

Cc1ncc(-c2ccnc(Nc3ccc(S(C)(=O)=O)cc3)n2)n1C(C)C [AZD438]
toxicities [1]: myelotoxicity, GI toxicity, fatigue, skin rash and electrolytes inbalance, with no neurological toxicity

CN1CC[C@H](c2c(O)cc(O)c3c(=O)cc(-c4ccccc4Cl)oc23)[C@H](O)C1 [flavopiridol, reference compound]
inhibition of CDK1 [2]: demonstrated inhibition
inhibition of CDK2 [3]: demonstrated inhibition
inhibition of CDK7 [4]: demonstrated inhibition
inhibition of CDK4 [5]: demonstrated inhibition
clinical activity [6]: showed activity in some patients with non-Hodgkin’s lymphoma, renal, prostate, colon, and gastric carcinomas
main side effects [6]: secretory diarrhea, a proinflammatory syndrome associated with hypotension, and hyperglycemia

CCc1cnn2c(NCc3ccc[n+]([O-])c3)cc(N3CCCC[C@H]3CCO)nc12 [dinaciclib]
toxicities [1]: myelotoxicity, GI toxicity, fatigue, skin rash and electrolytes inbalance, with no neurological toxicity

Nc1nc2cccc(-c3ccc(CN4CCS(=O)(=O)CC4)cc3)n2n1 [metabolite]
amount excreted in urine [7]: 13 % of dose
AUC0-24 of the metabolite relative to parent compound [8]: approximately 30%
Cmax of the metabolite relative to parent compound [8]: approximately 30%

C[C@]12O[C@H](C[C@]1(O)CO)n1c3ccccc3c3c4c(c5c6ccccc6n2c5c31)CNC4=O [CEP-701]
most frequently reported side effects [9]: predominantly GI-related (nausea, diarrhea, anorexia, constipation, and vomiting), and asthenia
patients with stable disease for at least six months [9]: three
patients with stable disease for more than three months [9]: Seven of 30
